Data from ChEMBL document CHEMBL1649438, “Activities of ceftobiprole and other cephalosporins against extracellular and intracellular (THP-1 macrophages and keratinocytes) forms of methicillin-susceptible and methicillin-resistant Staphylococcus aureus” (Antimicrob Agents Chemother, 2009).
≈ marks a conversion by molar mass, not a printed value.

Experiments:
Staphylococcus aureus [1] = experiment: Antimicrobial activity against methicillin-susceptible Staphylococcus aureus ATCC 25923 infected in human keratinocytes assessed as change in bacterial count after 24 hrs; assay type: functional, organism-based; conditions: ATCC 25923, 24 h
Summary of the method: (§1)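 Primary human skin keratinocytes were grown in defined keratinocyte serum-free medium and infected with S. aureus to 1.5 × 10^6 to 3.0 × 10^6 CFU/mg cell protein. Cells were exposed 24 h to increasing extracellular concentrations. Response was the log10 CFU change from the postphagocytosis inoculum, fitted by a Hill equation with slope 1. Cs is the concentration giving CFU equal to the original inoculum, found by graphical interpolation.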

Staphylococcus aureus [2] = experiment: Antimicrobial activity against methicillin-resistant Staphylococcus aureus ATCC 33591 infected in human keratinocytes assessed as bacterial count per mg of cell protein at low extracellular compound concentration after 24 hrs; assay type: functional
Summary of the method: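 Primary human skin keratinocytes were grown in defined keratinocyte serum-free medium, infected with a postphagocytosis inoculum of 1.5 × 10⁶ to 3.0 × 10⁶ CFU/mg cell protein, then exposed 24 h to increasing extracellular antibiotic concentrations. Change in log10 CFU/mg protein from the inoculum was fitted to a Hill equation with slope 1. E0 and Emax were extrapolated to infinitely low and high concentrations, in total drug mg/liter.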

Staphylococcus aureus [3] = experiment: Bacteriostatic activity against methicillin-susceptible Staphylococcus aureus ATCC 25923 infected in human keratinocytes assessed as change in bacterial count after 24 hrs; assay type: functional; summary of the method: as §1
Staphylococcus aureus [4] = experiment: Bacteriostatic activity against methicillin-resistant Staphylococcus aureus ATCC 33591 infected in human keratinocytes assessed as change in bacterial count after 24 hrs; assay type: functional
Summary of the method: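 Primary human skin keratinocytes were grown in defined keratinocyte serum-free medium, infected, then incubated 24 h with increasing extracellular drug concentrations. Response was the change in log10 CFU/mg cell protein versus the post-phagocytosis inoculum, fitted to a Hill equation with slope factor 1. Static concentration (mg/liter, total drug) was taken by graphical interpolation where CFU equalled the original inoculum.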

Staphylococcus aureus [5] = experiment: Antimicrobial activity against methicillin-susceptible Staphylococcus aureus ATCC 25923 infected in human keratinocytes assessed as bacterial count per mg of cell protein at low extracellular compound concentration after 24 hrs; assay type: functional; summary of the method: as §1
Staphylococcus aureus [6] = experiment: Ratio of MIC for beta-lactamase-negative methicillin-susceptible Staphylococcus aureus ATCC 25923 by microdilution method at pH 7.4 to ratio of MIC for beta-lactamase-negative methicillin-susceptible Staphylococcus aureus ATCC 25923 by microdilution method at pH 5.5; assay type: functional
Summary of the method: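 MICs were measured by broth microdilution, with the broth adjusted to pH 7.4 or pH 5.5 before inoculation. pH was confirmed at the end of the assay to within ±0.1 unit. The value is the fold decrease in MIC between pH 7.4 and pH 5.5.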

Staphylococcus aureus [7] = experiment: Ratio of MIC for hospital-acquired methicillin-resistant Staphylococcus aureus ATCC 33591 by microdilution method at pH 7.4 to ratio of MIC for hospital-acquired methicillin-resistant Staphylococcus aureus ATCC 33591 by microdilution method at pH 5.5; assay type: functional
Summary of the method: (§2)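 MICs were determined by broth microdilution at pH 7.4 and pH 5.5. Broth was adjusted before inoculation, and pH was confirmed maintained (±0.1 unit) at the end.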

Staphylococcus aureus [8] = experiment: Antimicrobial activity against methicillin-susceptible Staphylococcus aureus ATCC 25923 infected in human keratinocytes assessed as bacterial count per mg of cell protein at high extracellular compound concentration after 24 hrs; assay type: functional; summary of the method: as §1
Staphylococcus aureus [9] = experiment: microbe, parasite or virus in culture; conditions: ATCC 11632
Staphylococcus aureus [10] = experiment: Antimicrobial activity against hospital-acquired methicillin-resistant Staphylococcus aureus N4112910 obtained from nasal swap of patient by microdilution method at pH 5.5
Staphylococcus aureus [11] = experiment: microbe, parasite or virus in culture; conditions: ATCC 25923
Staphylococcus aureus [12] = experiment: Antimicrobial activity against hospital-acquired vancomycin-intermediate Staphylococcus aureus NRS126 obtained from bloodstream infection of patient by microdilution method at pH 5.5
Staphylococcus aureus [13] = experiment: Ratio of MIC for hospital-acquired methicillin-resistant Staphylococcus aureus ATCC 33591 by microdilution method at pH 5.5 to MIC for beta-lactamase-negative methicillin-susceptible Staphylococcus aureus ATCC 25923 by microdilution method at pH 5.5; assay type: functional; summary of the method: as §2

Structure (SMILES)	EC50 (Staphylococcus aureus [1])	log10cfu (Staphylococcus aureus [2])	Activity (Staphylococcus aureus [3])	Activity (Staphylococcus aureus [4])	log10cfu (Staphylococcus aureus [5])	fold change (FC) (Staphylococcus aureus [6])	fold change (FC) (Staphylococcus aureus [7])	log10cfu (Staphylococcus aureus [8])	MIC (Staphylococcus aureus [9])	MIC (Staphylococcus aureus [10])	MIC (Staphylococcus aureus [11])	MIC (Staphylococcus aureus [12])	fold change (FC) (Staphylococcus aureus [13])
CO[C@@]1(NC(=O)Cc2cccs2)C(=O)N2C(C(=O)O)=C(COC(N)=O)CS[C@@H]21 [CEFOXITIN]	0.55 µg/mL (≈ 1.29 µM)	2.36	1.84 mg/L	>200 mg/L	3.06	4	512	-0.91	–	–	–	–	–
CN[C@H](CC(C)C)C(=O)N[C@H]1C(=O)N[C@@H](CC(N)=O)C(=O)N[C@H]2C(=O)N[C@H]3C(=O)N[C@H](C(=O)N[C@H](C(=O)O)c4cc(O)cc(O)c4-c4cc3ccc4O)[C@H](O)c3ccc(c(Cl)c3)Oc3cc2cc(c3O[C@@H]2O[C@H](CO)[C@@H](O)[C@H](O)[C@H]2O[C@H]2C[C@](C)(N)[C@H](O)[C@H](C)O2)Oc2ccc(cc2Cl)[C@H]1O [VANCOMYCIN]	–	–	–	–	–	–	–	–	0.25 µg/mL (≈ 0.173 µM)	0.25 µg/mL (≈ 0.173 µM)	0.25 µg/mL (≈ 0.173 µM)	0.25 µg/mL (≈ 0.173 µM)	–
CO/N=C(\C(=O)N[C@@H]1C(=O)N2C(C(=O)O)=C(CSc3nc(=O)c(O)nn3C)CS[C@H]12)c1csc(N)n1 [CEFTRIAXONE]	1.83 µg/mL (≈ 3.3 µM)	2.09	14.8 mg/L	>200 mg/L	2.44	16	512	-0.3	–	–	–	–	4
CO/N=C(\C(=O)N[C@@H]1C(=O)N2C(C(=O)O)=C(COC(N)=O)CS[C@H]12)c1ccco1 [CEFUROXIME]	0.27 µg/mL (≈ 0.636 µM)	2.75	0.26 mg/L	200 mg/L	3.23	16	128	-0.42	–	–	–	–	4
CC1=C(C(=O)O)N2C(=O)[C@@H](NC(=O)[C@H](N)c3ccccc3)[C@H]2SC1 [CEPHALEXIN ANHYDROUS]	0.27 µg/mL (≈ 0.777 µM)	2.42	200 mg/L	–	3.09	2	16	0.035	–	–	–	–	16
